# Source: PMC11303814 (Nature Communications, 2024)
# Numbering of substitutions follows the chain as printed.
# Assays:
# Assay type in all cases: cell-based
# [1] = target: T1, rP2X7-Q143A/I214A (Rattus norvegicus, UniProt Q64663, I214A/Q143A); assay: TEVC deactivation time; conditions: after 100 μM ATP or 10 μM BzATP
# T1 sequence (Q64663 1-595 Q143A/I214A): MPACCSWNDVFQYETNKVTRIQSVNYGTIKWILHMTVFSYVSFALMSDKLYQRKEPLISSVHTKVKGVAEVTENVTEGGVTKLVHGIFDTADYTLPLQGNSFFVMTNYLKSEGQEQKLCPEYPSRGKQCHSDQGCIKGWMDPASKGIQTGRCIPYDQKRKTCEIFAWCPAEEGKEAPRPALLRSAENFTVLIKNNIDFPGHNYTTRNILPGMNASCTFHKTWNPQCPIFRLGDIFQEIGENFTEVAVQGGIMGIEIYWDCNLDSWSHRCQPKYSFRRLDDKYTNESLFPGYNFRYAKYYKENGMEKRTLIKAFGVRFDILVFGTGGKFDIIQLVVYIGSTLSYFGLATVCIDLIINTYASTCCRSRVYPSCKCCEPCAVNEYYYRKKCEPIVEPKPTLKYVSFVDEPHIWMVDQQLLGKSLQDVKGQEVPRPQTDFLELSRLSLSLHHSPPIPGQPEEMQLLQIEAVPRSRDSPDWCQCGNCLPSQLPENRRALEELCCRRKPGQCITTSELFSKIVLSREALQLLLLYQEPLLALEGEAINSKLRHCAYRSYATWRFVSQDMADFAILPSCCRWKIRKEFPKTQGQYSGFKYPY
# How it was run: (§1)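 Xenopus oocytes injected with 50 nL of 10 ng/µL mutant rP2X7 mRNA, expressed ~20 h, clamped in pH 7.4 HEPES buffer with 0.1 mM flufenamic acid and EDTA. Currents were evoked by 100 µM ATP or 10 µM BzATP. τ is the time for current to return to 63% of baseline after agonist removal, from a one- or two-phase decay fit. Done in triplicate over first to third applications per oocyte; mean ± SD.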
# [2] = target: T2, rP2X7-R125A/Q143A/I214A (Rattus norvegicus, UniProt Q64663, I214A/Q143A/R125A); assay: TEVC dose response; conditions: read-out: EC50 (apparent affinity), mean ± SD, triplicate
# T2 sequence (Q64663 1-595 R125A/Q143A/I214A): T1 sequence (Q64663 1-595 Q143A/I214A) with R125A
# [3] = target: T3, rP2X7 K127A (Rattus norvegicus, UniProt Q64663, K127A); assay: TEVC deactivation time; conditions: after 100 μM ATP or 10 μM BzATP
# T3 sequence (Q64663 1-595 K127A): T1 sequence (Q64663 1-595 Q143A/I214A) with K127A, A143Q, A214I
# How it was run: as §1
# [4] = target: T4, rP2X7-R125A (Rattus norvegicus, UniProt Q64663, R125A); assay: TEVC dose response; conditions: read-out: EC50 (apparent affinity), mean ± SD, triplicate
# T4 sequence (Q64663 1-595 R125A): T1 sequence (Q64663 1-595 Q143A/I214A) with R125A, A143Q, A214I
# How it was run: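 TEVC was run on Xenopus oocytes ~20 h after injection of wild-type or mutant rP2X7 mRNA, in pH 7.4 HEPES buffer with 0.1 mM flufenamic acid. Receptors were facilitated at 100 µM before recording. Dilution series: ATP 1.5 mM–2 µM (7 points), BzATP 300–0.14 µM (8 points). Responses were normalized to the largest concentration, fitted by nonlinear regression for EC50, and averaged across triplicates (mean ± SD).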
deactivation lifetime τ [1],EC50 [2],deactivation lifetime τ [3],EC50 [4],Compound
2.9 ± 1.0 s,203 ± 12 µM,2.3 ± 0.7 s,41 ± 14 µM,Nc1ncnc2c1ncn2[C@@H]1O[C@H](COP(=O)(O)OP(=O)(O)OP(=O)(O)O)[C@@H](O)[C@H]1O [ATP]
4.3 ± 1.7 s,198 ± 60 µM,21 ± 6.2 s,5 ± 1 µM,BzATP
